From ChEMBL document CHEMBL2321783, “Structure-activity relationships of peptides incorporating a bioactive reverse-turn heterocycle at the melanocortin receptors: identification of a 5800-fold mouse melanocortin-3 receptor (mMC3R) selective antagonist/partial agonist versus the mouse melanocortin-4 receptor (mMC4R)” (J Med Chem, 2013)

Assays:
Melanocortin receptor 3 = Melanocortin receptor 3 (Mus musculus, UniProt P33033); assay: Antagonist activity at mouse MC3 receptor expressed in HEK293 cells after 6 hrs by cAMP-based beta-galactosidase reporter gene assay; type: functional, cell-based; conditions: read-out: pA2 (converted)
[1] = target: Melanocortin receptor 3 (Mus musculus) (UniProt P33033); assay: Partial agonist activity at mouse MC3 receptor expressed in HEK293 cells at 10^-4 M to 10^-12 M after 6 hrs by cAMP-based beta-galactosidase reporter gene assay; type: functional, cell-based
Summary of the method: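 In the mMC3R HEK-293 CRE/β-galactosidase reporter assay, cells were exposed 6 h to peptide at 10^-4 to 10^-12 M in IBMX/BSA medium. Maximal efficacy is expressed relative to NDP-MSH run on the same plate.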

Mus musculus = species: Mus musculus; assay: Selectivity for mouse MC3 receptor over mouse MC4 receptor

Melanocortin receptor 3 (Mus musculus), sequence (P33033 whole entry): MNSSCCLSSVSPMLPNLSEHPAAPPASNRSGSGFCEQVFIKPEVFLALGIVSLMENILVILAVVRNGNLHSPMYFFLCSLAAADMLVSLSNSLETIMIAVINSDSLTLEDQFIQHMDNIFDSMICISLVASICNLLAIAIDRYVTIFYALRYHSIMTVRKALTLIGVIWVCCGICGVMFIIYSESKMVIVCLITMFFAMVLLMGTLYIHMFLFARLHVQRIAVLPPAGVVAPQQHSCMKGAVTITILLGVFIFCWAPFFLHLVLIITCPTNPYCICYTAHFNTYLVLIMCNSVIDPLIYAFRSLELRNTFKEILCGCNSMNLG
Melanocortin receptor 3, sequence (P33033 whole entry): as above

| SMILES | Kb (Melanocortin receptor 3) [nM] | Emax [1] [%] | Selectivity ratio (Mus musculus) |
| --- | --- | --- | --- |
| C[C@@H]1NC(=O)[C@H](CC(N)=O)NC(=O)[C@H](Cc2c[nH]c3ccccc23)N2C[C@H](CCCN=C(N)N)NC(=O)[C@@H](CSCC2=O)NC(=O)[C@@H](Cc2ccc3ccccc3c2)NC(=O)[C@H](Cc2cnc[nH]2)NC(=O)[C@@H](NC(=O)[C@@H](N)Cc2ccc(O)cc2)CSSC[C@@H](C(=O)N[C@@H](Cc2ccc(O)cc2)C(N)=O)NC(=O)[C@H](Cc2ccccc2)NC1=O | 25.1 | – | – |
| C[C@@H]1NC(=O)[C@H](CC(N)=O)NC(=O)[C@H](Cc2c[nH]c3ccccc23)N2C[C@H](CCCNC(=N)N)NC(=O)[C@@H](CSCC2=O)NC(=O)[C@@H](Cc2ccc3ccccc3c2)NC(=O)[C@H](Cc2cnc[nH]2)NC(=O)[C@@H](NC(=O)[C@@H](N)Cc2ccc(O)cc2)CSSC[C@@H](C(=O)N[C@@H](Cc2ccc(O)cc2)C(N)=O)NC(=O)[C@H](Cc2ccccc2)NC1=O | – | 20 | – |
| C[C@@H]1NC(=O)[C@H](CC(N)=O)NC(=O)[C@H](Cc2c[nH]c3ccccc23)N2C[C@H](CCCNC(=N)N)NC(=O)[C@@H](CSCC2=O)NC(=O)[C@@H](Cc2ccc(-c3ccccc3)cc2)NC(=O)[C@H](Cc2cnc[nH]2)NC(=O)[C@@H](NC(=O)[C@@H](N)Cc2ccc(O)cc2)CSSC[C@@H](C(=O)N[C@@H](Cc2ccc(O)cc2)C(N)=O)NC(=O)[C@H](Cc2ccccc2)NC1=O | 0.126 | 10 | 5800 |
